{"source": "ChEMBL document CHEMBL1125077", "about": "“Synthetic and computer-assisted analyses of the pharmacophore for the benzodiazepine receptor inverse agonist site” (J Med Chem, 1990)", "key": {"[1]": {"target": "GABA-A receptor; anion channel", "assay": "In vitro inhibition of 3[H]Diazepam binding to Benzodiazepine receptor from rat cerebral cortical membranes", "type": "cell membranes, Membrane", "outline": "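Rat cerebral cortex (decapitation) homogenized in 50 mM Tris-HCl pH 7.4, spun 20000g 20 min at 4 °C, washed three times, resuspended in 50 volumes buffer. Incubated with [3H]diazepam (final 2 nM) at 4 °C for 120 min, then filtered on GF/B with ice-cold buffer washes. Nonspecific binding taken with 10 μM flunitrazepam. IC50 from Hill plots, at least six inhibitor concentrations, mean of three or more experiments.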"}, "[2]": {"target": "GABA-A receptor; anion channel", "assay": "In vitro inhibition of 3[H]Diazepam binding to Benzodiazepine receptor from rat cerebral cortical membranes; value ranges from 4-12 nM", "type": "cell membranes, Membrane"}}}
{"smiles": "CCOC(=O)c1cc2c3ccccc3c(N=O)c-2c[nH]1", "values": [{"measurement": "IC50", "setting": "[1]", "result": 5000, "unit": "nM"}]}
{"smiles": "COC(=O)c1cc2c3ccccc3n3c(=O)ccc(n1)c23", "values": [{"measurement": "IC50", "setting": "[1]", "result": 100, "unit": "nM"}]}
{"smiles": "CC(C)(C)OC(=O)c1cc2c3ccccc3nc-2c[nH]1", "values": [{"measurement": "IC50", "setting": "[1]", "result": 10, "unit": "nM"}]}
{"smiles": "CCOC(=O)c1cc2c(cn1)[nH]c1ccccc12", "values": [{"measurement": "IC50", "setting": "[1]", "result": 5, "unit": "nM"}]}
{"smiles": "CCc1nc(C(=O)OC)cc2c1[nH]c1ccccc12", "values": [{"measurement": "IC50", "setting": "[1]", "result": 7540, "unit": "nM"}]}
{"smiles": "CC(C)Oc1cc2c(cn1)[nH]c1ccccc12", "values": [{"measurement": "IC50", "setting": "[1]", "result": 500, "unit": "nM"}]}
{"smiles": "CCCCOc1cc2c(cn1)[nH]c1ccccc12", "values": [{"measurement": "IC50", "setting": "[1]", "result": 98, "unit": "nM"}]}
{"smiles": "CCCC(=O)c1cc2c(cn1)[nH]c1ccccc12", "values": [{"measurement": "IC50", "setting": "[1]", "result": 2.8, "unit": "nM"}]}
{"smiles": "CCCCc1cc2c(cn1)[nH]c1ccccc12", "values": [{"measurement": "IC50", "setting": "[1]", "result": 245, "unit": "nM"}]}
{"smiles": "c1ccc2c(c1)[nH]c1c2ccc2[nH]c3ccccc3c21", "values": [{"measurement": "IC50", "setting": "[1]", "result": 1970, "unit": "nM"}]}
{"smiles": "S=C=Nc1cc2c3ccccc3nc-2c[nH]1", "values": [{"measurement": "IC50", "setting": "[2]", "result": 4, "unit": "nM"}]}
{"smiles": "CCOC(=O)c1cc2c(cn1)sc1ccccc12", "values": [{"measurement": "IC50", "setting": "[1]", "result": 1700, "unit": "nM"}]}
{"smiles": "Cc1ccc2c(c1)[nH]c1c3c4ccccc4nc-3c[nH]c12", "values": [{"measurement": "IC50", "setting": "[1]", "result": 10, "unit": "nM"}]}
{"smiles": "CCOC(=O)c1cc2c(cn1)Cc1ccccc1-2", "values": [{"measurement": "IC50", "setting": "[1]", "result": 680, "unit": "nM"}]}
{"smiles": "CCOC(=O)c1cc2c(cn1)nc(O)c1ccccc12", "values": [{"measurement": "IC50", "setting": "[1]", "result": 2400, "unit": "nM"}]}
{"smiles": "CC(C)(C)COC(=O)c1cc2c3ccccc3nc-2c[nH]1", "values": [{"measurement": "IC50", "setting": "[1]", "result": 750, "unit": "nM"}]}
{"smiles": "Cc1cccc2[nH]c3c4c5ccccc5nc-4c[nH]c3c12", "values": [{"measurement": "IC50", "setting": "[1]", "result": 6860, "unit": "nM"}]}
{"smiles": "CCOC(=O)c1cc2c(cn1)oc1ccccc12", "values": [{"measurement": "IC50", "setting": "[1]", "result": 9200, "unit": "nM"}]}
{"smiles": "COC(=O)c1cc2c3ccccc3n(C(C)=O)c2cn1", "values": [{"measurement": "IC50", "setting": "[1]", "result": 9, "unit": "nM"}]}
{"smiles": "C[n+]1cc2[nH]c3ccccc3c2c2[nH]c3ccccc3c21", "values": [{"measurement": "IC50", "setting": "[1]", "result": 4660, "unit": "nM"}]}
{"smiles": "CCc1nc2c3ccccc3[nH]c2c2c1[nH]c1ccccc12", "values": [{"measurement": "IC50", "setting": "[1]", "result": 285, "unit": "nM"}]}
{"smiles": "COC(=O)c1cc2[nH]c3ccccc3c2cn1", "values": [{"measurement": "IC50", "setting": "[1]", "result": 653, "unit": "nM"}]}
{"smiles": "Cc1nccc2c1[nH]c1ccccc12", "note": "[HARMAN]", "values": [{"measurement": "IC50", "setting": "[1]", "result": 12400, "unit": "nM"}]}
